Reference: ChEMBL document CHEMBL3576866, “Discovery of a Cyclic Boronic Acid β-Lactamase Inhibitor (RPX7009) with Utility vs Class A Serine Carbapenemases” (J Med Chem, 2015)
The source made the active and inactive calls. The calls are words filed in the database; no cut-off is given here.

Experiments:
[1] = molecular target: Class A carbapenemase KPC-2 (Escherichia coli) (UniProt A8DS27); assay: Inhibition of Escherichia coli EC1007 KPC-3 assessed as biapenem MIC at 4 ug/ml by broth microdilution method
[2] = molecular target: Carbapenem-hydrolyzing beta-lactamase KPC (Klebsiella pneumoniae) (UniProt Q9F663); assay: Inhibition of Klebsiella pneumoniae KP1083 KPC-3 assessed as meropenem MIC at 4 ug/ml by broth microdilution method
Procedure, shortened: (§1)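 CLSI broth microdilution (M07-A9, 2012) MIC of the carbapenem against clinical serine carbapenemase-producing strain, tested alone and with the inhibitor held at a fixed 4 μg/mL.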

[3] = molecular target: T1, Beta-lactamase SHV-1 (Klebsiella pneumoniae) (UniProt P0AD64); assay: Inhibition of Klebsiella pneumoniae KP1082 SHV-1 assessed as meropenem MIC at 4 ug/ml by broth microdilution method; procedure, shortened: as §1
T1 sequence (whole entry): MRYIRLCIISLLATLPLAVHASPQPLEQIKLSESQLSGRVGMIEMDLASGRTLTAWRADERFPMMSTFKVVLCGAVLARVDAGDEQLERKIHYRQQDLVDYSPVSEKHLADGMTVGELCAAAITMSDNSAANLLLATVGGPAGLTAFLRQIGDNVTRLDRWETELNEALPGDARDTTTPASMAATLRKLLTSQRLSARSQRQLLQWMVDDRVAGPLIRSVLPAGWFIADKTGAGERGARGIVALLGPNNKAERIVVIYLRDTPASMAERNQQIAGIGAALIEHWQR

[4] = system: Klebsiella pneumoniae; assay: Inhibition of Klebsiella pneumoniae KP1004 SHV-11 assessed as meropenem MIC at 4 ug/ml by broth microdilution method; procedure, shortened: as §1
[5] = molecular target: Class A carbapenemase KPC-2 (Escherichia coli) (UniProt A8DS27); assay: Inhibition of Escherichia coli EC1007 KPC-3 assessed as meropenem MIC at 4 ug/ml by broth microdilution method
[6] = molecular target: Lysosomal protective protein (Homo sapiens, UniProt P10619); assay: Inhibition of cathepsin A (unknown origin) using MCA-RPPGFSAFK-Dnp as substrate preincubated for 10 mins followed by substrate addition measured for 30 mins by […] analysis
[7] = AUC (0 to infinity) in rat at 1000 mg/kg, iv administered as 0.5 hrs infusion by HPLC-MS method; type: ADME, organism-based; set-up: dose 1000 mg/kg, route intravenous, time infinity; conditions: in vivo
[8] = Half life in rat at 1000 mg/kg, iv administered as 0.5 hrs infusion by HPLC-MS method; type: ADME, organism-based; conditions: in vivo
[9] = Volume of distribution at steady state in human at 1 g administered as 3 hrs of infusion; type: ADME, organism-based; conditions: in vivo, iv, read-out: Vdss
Procedure, shortened: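 Healthy volunteers received 3 h infusions. Plasma concentrations were fit to a noncompartmental model to derive steady-state volume of distribution at the 1 g dose.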

[10] = system: Klebsiella pneumoniae; assay: Inhibition of Klebsiella pneumoniae KP1009 CTX-M-15 assessed as cefepime MIC at 4 ug/ml by broth microdilution method
[11] = molecular target: Beta-lactamase SHV-5 (Klebsiella pneumoniae) (UniProt P0A3M1); assay: Inhibition of Klebsiella pneumoniae KP1011 SHV5 assessed as cefepime MIC at 4 ug/ml by broth microdilution method
Procedure, shortened: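 CLSI broth microdilution (M07-A9) against clinical strains expressing serine β-lactamases.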

[12] = molecular target: Beta-lactamase (Enterobacter cloacae) (UniProt P05364); assay: Inhibition of Enterobacter cloacae ECL1061 AmpC assessed as cefepime MIC at 4 ug/ml by broth microdilution method
[13] = system: Enterobacter cloacae; assay: Inhibition of Enterobacter cloacae ECL1058 SHV-11 assessed as biapenem MIC at 4 ug/ml by broth microdilution method
[14] = system: Klebsiella oxytoca; assay: Inhibition of Klebsiella oxytoca KX1017 SHV-30 assessed as biapenem MIC at 4 ug/ml by broth microdilution method
[15] = system: Klebsiella pneumoniae; assay: Inhibition of Klebsiella pneumoniae KP1088 SHV-11 assessed as biapenem MIC at 4 ug/ml by broth microdilution method
Procedure, shortened: (§2)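 CLSI broth microdilution (M07-A9, 2012) against the clinical K. pneumoniae isolate. Carbapenem MICs were read alone and with 9f held at a fixed 4 μg/mL.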

[16] = molecular target: Carbapenem-hydrolyzing beta-lactamase KPC (Klebsiella oxytoca) (UniProt Q848S6); assay: Inhibition of Klebsiella oxytoca KX1019 KPC-2 assessed as ertapenem MIC at 4 ug/ml by broth microdilution method
[17] = system: Klebsiella pneumoniae; assay: Inhibition of Klebsiella pneumoniae KP1082 KPC-2 assessed as imipenem MIC at 4 ug/ml by broth microdilution method
[18] = molecular target: T1, Beta-lactamase SHV-1 (Klebsiella pneumoniae); assay: Inhibition of Klebsiella pneumoniae KP1082 SHV-1 assessed as imipenem MIC at 4 ug/ml by broth microdilution method
[19] = molecular target: T1, Beta-lactamase SHV-1 (Klebsiella pneumoniae); assay: Inhibition of Klebsiella pneumoniae KP1083 SHV-1 assessed as imipenem MIC at 4 ug/ml by broth microdilution method
[20] = system: Klebsiella pneumoniae; assay: Inhibition of Klebsiella pneumoniae KP1088 SHV-11 assessed as imipenem MIC at 4 ug/ml by broth microdilution method; procedure, shortened: as §2
[21] = system: Klebsiella pneumoniae; assay: In vivo inhibition of KPC in Klebsiella pneumoniae KP1074 in Swiss webster neutropenic mouse lung infection model assessed as meropenem deltalog10CFU in lung at 50 mg/kg, ip administered every 2 hrs starting at 2 hrs postinfection measured after 24 hrs; type: functional
[22] = system: Klebsiella pneumoniae; assay: Inhibition of Klebsiella pneumoniae KP1087 SHV-11 assessed as imipenem MIC at 4 ug/ml by broth microdilution method
Procedure, shortened: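 CLSI broth microdilution (M07-A9) against clinical K. pneumoniae strain KP1087 (KPC-2, CTX-M-15, SHV-11, TEM-1); carbapenem MIC (μg/mL) read with the inhibitor held at a fixed 4 μg/mL, alongside carbapenem alone.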

[23] = molecular target: T2, Class A carbapenemase (Enterobacter cloacae) (UniProt A7WP95); assay: Inhibition of Enterobacter cloacae ECL1058 KPC-3 assessed as imipenem MIC at 4 ug/ml by broth microdilution method
T2 sequence (whole entry): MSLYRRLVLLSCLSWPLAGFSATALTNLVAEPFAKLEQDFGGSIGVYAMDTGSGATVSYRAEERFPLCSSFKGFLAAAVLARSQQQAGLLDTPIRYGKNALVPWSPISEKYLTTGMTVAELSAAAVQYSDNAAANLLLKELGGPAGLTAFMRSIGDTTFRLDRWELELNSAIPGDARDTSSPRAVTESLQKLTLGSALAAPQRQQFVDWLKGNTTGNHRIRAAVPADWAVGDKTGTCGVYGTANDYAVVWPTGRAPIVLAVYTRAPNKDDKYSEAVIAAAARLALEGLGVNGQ

[24] = system: Klebsiella pneumoniae; assay: Antibacterial activity against Klebsiella pneumoniae KP1004 by broth microdilution method; type: functional, organism-based
[25] = Inhibition of Escherichia coli recombinant SHV-12 assessed as substrate nitrocefin degradation preincubated for 10 mins followed by substrate addition measured every 10 secs for 10 mins by spectrophotometric analysis
Procedure, shortened: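 β-Lactamases purified from overexpressing recombinant E. coli. Enzyme preincubated with inhibitor at varying concentrations for 10 min at room temperature in 50 mM Na phosphate pH 7.0, 0.1 mg/mL BSA. Then 50 μM nitrocefin (final) added and cleavage read at 490 nm every 10 s for 10 min. Ki derived by the Waley method.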

Sequence of Lysosomal protective protein (P10619 29-326 limits assumed): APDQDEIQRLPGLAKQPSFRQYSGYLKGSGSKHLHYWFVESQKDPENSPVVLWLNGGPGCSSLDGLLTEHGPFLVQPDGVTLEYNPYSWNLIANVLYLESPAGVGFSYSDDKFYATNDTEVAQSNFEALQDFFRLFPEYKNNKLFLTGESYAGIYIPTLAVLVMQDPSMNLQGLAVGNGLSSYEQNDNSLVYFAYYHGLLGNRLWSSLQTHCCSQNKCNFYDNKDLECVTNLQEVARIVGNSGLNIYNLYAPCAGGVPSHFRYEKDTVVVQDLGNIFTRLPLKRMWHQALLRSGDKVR
Sequence of Lysosomal protective protein (P10619 327-480 limits assumed): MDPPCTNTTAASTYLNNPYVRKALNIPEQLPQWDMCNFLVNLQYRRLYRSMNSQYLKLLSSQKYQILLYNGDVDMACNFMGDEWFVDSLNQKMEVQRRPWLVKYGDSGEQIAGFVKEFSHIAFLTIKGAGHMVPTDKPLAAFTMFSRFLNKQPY

O=C(O)C[C@@H]1CC[C@H](NC(=O)Cc2cccs2)B(O)O1 [VABORBACTAM]
MIC [1]: < 0.06 µg/mL
MIC [2]: < 0.06 µg/mL
MIC [3]: < 0.06 µg/mL
MIC [4]: ≤ 0.06 µg/mL
MIC [5]: < 0.06 µg/mL
IC50 [6]: 1000 µM
AUC(0-inf) [7]: 1040 µg·h/mL
half-life [8]: 24 min
Vd [9]: 21 L
MIC [10]: 2 µg/mL
MIC [11]: 0.25 µg/mL
MIC [12]: 2 µg/mL
MIC [13]: < 0.06 µg/mL
MIC [14]: < 0.06 µg/mL
MIC [15]: ≤ 0.06 µg/mL
MIC [16]: 0.25 µg/mL
MIC [17]: 0.13 µg/mL
MIC [18]: 0.13 µg/mL
MIC [19]: 0.13 µg/mL
MIC [20]: ≤ 0.06 µg/mL
deltalog10CFU [21]: -2.03
MIC [22]: 0.25 µg/mL
MIC [23]: 0.25 µg/mL
Activity [24]: inactive
Ki [25]: 0.029 µM
